As usually defined, the IC50 is the point on the concentration scale where inhibition reaches its midpoint. A lower IC50 goes with greater potency in that assay. By inhibition is commonly meant the change of the read-out against control, counted positive when it falls. A higher inhibition goes with strong suppression.

Structures are written as SMILES.

One compound from ChEMBL document CHEMBL4811218, “Discovery and optimization of withangulatin A derivatives as novel glutaminase 1 inhibitors for the treatment of triple-negative breast cancer” (Eur J Med Chem, 2021) can be followed below.

Series [1] deals with MDA-MB-231. In words: Antiproliferative activity against human MDA-MB-231 cells after 24 hrs by MTT assay relative to control. It is filed as functional. In outline:
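MDA-MB-231 cells kept in DMEM with 10% FBS at 37°C, 5% CO2. Seeded at 5×10^3 cells/well and left 24 h, then exposed to compounds at 0.078-10 µM for 24 h. 0.1% DMSO served as the vehicle control. MTT added for 4 h, formazan dissolved in DMSO, absorbance read at 570 nm. IC50 derived. Each run in triplicate, repeated at least three times.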
A general note: Formazan colour is commonly taken as a measure of viable cells.

Series [2] in a line: Toxicity in BALB/c nude mouse xenografted with human MDA-MB-231 cells assessed as effect on body weight at 25 to 50 mg/kg, ip administered every 3 days for 4 weeks. The format is organism-based. The following applies: in vivo, 672 h, dose 25-50 mg/kg. The method, boiled down:
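Nude mice given 3×10^6 MDA-MB-231 cells in 200 µL PBS, injected subcutaneously into the right flank. Once tumors reached about 100 mm³, mice were randomized into four groups. Dosing was 25 or 50 mg/kg i.p. every three days for four weeks. Tumor volume, tumor weight and body weight were followed. n = 6, mean ± SD.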
(In general: In xenograft studies the graft and the host belong to different species.)

In series [3] the test system is MDA-MB-231. In words: Potency index, ratio of WA IC50 to compound IC50 for antiproliferative activity against human MDA-MB-231 cells after 24 hrs by MTT assay. It is filed as functional. The method, boiled down:
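Ratio calculated from MTT IC50 values in MDA-MB-231 cells. Cells seeded at 5×10^3/well for 24 h, then treated 24 h at 0.078-10 µM with 0.1% DMSO as vehicle. Absorbance read at 570 nm after 4 h MTT and DMSO solubilization. Triplicate wells, at least three repeats.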

The test system of series [4] is MDA-MB-231. The series can be described thus: Induction of apoptosis in human MDA-MB-231 cells assessed as late apoptotic cells at 160 nM incubated for 12 hrs by annexin V-FITC/PI based flow cytometric analysis (reference value: 0.7%). It is filed as functional. The method, boiled down: (§1)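 Cells exposed to compound or 0.1% DMSO for 12 h at 37°C, then resuspended in PBS at 1×10^5 cells/mL. Stained with annexin V-FITC and PI for 20 min at room temperature in the dark, then analysed by flow cytometry. Quadrant percentages reported: lower right early apoptotic, upper right late apoptotic. n = 4, mean ± SD.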
Background: Flow cytometry measures light scatter and fluorescence of single cells or particles in a stream.

In series [5] the test system is MDA-MB-231. In words: Induction of apoptosis in human MDA-MB-231 cells assessed as viable cells at 320 nM incubated for 12 hrs by annexin V-FITC/PI based flow cytometric analysis (reference value: 98.1%). The settings on record: read-out: Activity. The format is functional. The method, boiled down:
as §1

Series [6] has as its target T1, Glutaminase kidney isoform, mitochondrial (Homo sapiens, UniProt O94925).
T1 sequence (O94925 whole entry): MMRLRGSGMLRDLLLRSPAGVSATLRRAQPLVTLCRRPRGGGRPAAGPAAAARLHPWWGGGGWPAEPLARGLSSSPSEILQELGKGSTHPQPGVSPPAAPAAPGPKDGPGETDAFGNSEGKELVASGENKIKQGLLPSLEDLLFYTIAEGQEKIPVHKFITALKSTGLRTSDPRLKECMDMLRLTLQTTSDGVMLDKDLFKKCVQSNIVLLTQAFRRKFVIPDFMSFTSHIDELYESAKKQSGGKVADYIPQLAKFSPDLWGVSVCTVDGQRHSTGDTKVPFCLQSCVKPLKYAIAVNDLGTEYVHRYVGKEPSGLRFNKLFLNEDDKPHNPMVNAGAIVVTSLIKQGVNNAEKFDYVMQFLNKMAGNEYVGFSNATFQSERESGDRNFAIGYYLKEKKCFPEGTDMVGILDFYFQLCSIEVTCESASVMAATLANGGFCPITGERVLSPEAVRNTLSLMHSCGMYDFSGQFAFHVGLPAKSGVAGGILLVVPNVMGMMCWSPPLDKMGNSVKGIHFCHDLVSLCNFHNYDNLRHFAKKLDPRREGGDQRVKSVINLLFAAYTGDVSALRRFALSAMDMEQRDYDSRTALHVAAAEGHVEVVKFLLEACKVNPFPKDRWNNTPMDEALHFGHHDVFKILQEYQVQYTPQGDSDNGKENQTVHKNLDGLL
In words: Inhibition of human GLS1. In outline:
(§2)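 Human GLS1 hydrolase activity measured with a commercial GLS1 inhibitor screening kit, following the manufacturer's protocol. Single-point screening was run at 10 μM.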

A short description of series [7]: Toxicity in BALB/c nude mouse xenografted with human MDA-MB-231 cells assessed as heart tissue damage at 25 to 50 mg/kg, ip administered every 3 days for 4 weeks. The format is organism-based. The settings on record: in vivo, 672 h, dose 25-50 mg/kg. In outline:
(§3)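 Xenograft-bearing nude mice (MDA-MB-231, s.c. right flank, treated from about 100 mm³) received 25 or 50 mg/kg i.p. every three days for four weeks. At the end mice were euthanized, and visceral organs were fixed in 4% paraformaldehyde for histopathology.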

Series [8] in a line: Toxicity in BALB/c nude mouse xenografted with human MDA-MB-231 cells assessed as spleen tissue damage at 25 to 50 mg/kg, ip administered every 3 days for 4 weeks. It is filed as organism-based. The settings on record: in vivo, 672 h, dose 25-50 mg/kg. The method, boiled down: as §3
The target of series [9] is T2, Glutaminase kidney isoform, mitochondrial (Homo sapiens) (UniProt O94925).
T2 sequence (whole entry): T1 sequence (O94925 whole entry)
In words: Inhibition of human GLS1 at 10 uM relative to control. In outline:
as §2

Series [10] relates to MDA-MB-231. In words: Induction of apoptosis in human MDA-MB-231 cells assessed as necrotic cells at 320 nM incubated for 12 hrs by annexin V-FITC/PI based flow cytometric analysis (reference value: 0.1%). The format is functional. The method, boiled down:
as §1

Series [11] relates to MDA-MB-231. In words: Induction of apoptosis in human MDA-MB-231 cells assessed as early apoptotic cells at 320 nM incubated for 12 hrs by annexin V-FITC/PI based flow cytometric analysis (reference value: 1.2%). It is filed as functional. The method, boiled down: as §1
For series [12], the system named is MDA-MB-231. In words: Induction of apoptosis in human MDA-MB-231 cells assessed as increase in cleaved caspase-3 expression after 12 hrs by Western blotting analysis. The settings on record: dose 160-640 nM. The format is functional, cell-based. The method, boiled down:
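MDA-MB-231 cells exposed to graded concentrations or 0.1% DMSO; the methods state 24 h, the legend 12 h. Lysed in RIPA, 80 µg protein per lane on SDS-PAGE and transferred to PVDF. Probed overnight at 4°C for caspase-3, cleaved caspase-3, caspase-9 and cleaved caspase-9, with GAPDH as loading control. HRP secondaries, ECL detection, densitometry. n = 4.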

The target of series [13] is T2, Glutaminase kidney isoform, mitochondrial (Homo sapiens). The series can be described thus: Potency index, ratio of WA IC50 to compound IC50 for inhibition of human GLS1. The method, boiled down: as §2

As to `CC(=O)O[C@H]1C=C([C@H](C)[C@H]2CC(C)=C(C)C(=O)O2)[C@@]2(C)CC[C@H]3[C@@H](C[C@H]4O[C@]45[C@@H](OC(=O)CCCC(=O)Nc4ccc(N6CCOCC6)c(F)c4)C=CC(=O)[C@]35C)[C@@]12O`, the “inhibition (INH)” value with MDA-MB-231 [1] stood at 95.2%. The Activity entry is listed as “Non-Toxic” in [2]; 1% in the series on MDA-MB-231 [4]; “Non-Toxic” in series [7]; “Non-Toxic” in series [8]; 0.1% in the series on MDA-MB-231 [10]; 16.7% with MDA-MB-231 [11]. The Activity entry with MDA-MB-231 [12] is “Dose-Dependent Effect”. Further, the “Ratio IC50” value (in the series with MDA-MB-231 [3]; in [13]) was 20 each time. The viability at 0.32 µM in the series with MDA-MB-231 [5] is 80.3%. In series [6], this compound returned an IC50 of 1080 nM. In series [9], the inhibition was 87.2%.
